Data taken from ChEMBL document CHEMBL4017499, “The Discovery of Novel Antimalarial Aminoxadiazoles as a Promising Nonendoperoxide Scaffold” (J Med Chem, 2017).
pIC50: −log10 of the molar value. Values after ≈ are worked out from the molar mass of the structure shown. Blank lines part the entries; values can stand above or below the molecule they belong to.

Experiments:
Plasmodium falciparum [1] = experiment: Antiplasmodial activity against Plasmodium falciparum 3D7A infected in red blood cells preincubated for 24 hrs followed by [3H]-hypoxanthine addition measured after 24 hrs by scintillation counting; format: functional, cell-based
Outline: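 Whole-cell growth assay on sensitive P. falciparum strain 3D7A by [3H]hypoxanthine incorporation; two or three independent biological replicates per value.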

Liver = experiment: Intrinsic clearance in human liver microsomes at 0.5 uM up to 45 mins in presence of NADPH by HPLC-MS/MS analysis; format: ADME, microsome; conditions: 0.75 h
Plasma [2] = experiment: Drug level in Swiss CD1 mouse plasma treated with 5-([3,4'-Bipyridin]-2'-yl)-N-(4-(pyrrolidin-1-ylmethyl)phenyl)-1,3,4-oxadiazol-2-amine at 500 mg/kg, po by HPLC analysis; format: ADME, organism-based; conditions: in vivo
Outline: (§1)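 Mice given high oral doses (250/300 and 500 mg/kg); plasma analysed by HPLC for parent compound and breakdown products, expressed as percentage levels.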

[3] = Lipophilicity, log D of compound at pH 7.4 by chromatographic method; format: physicochemical; conditions: buffer
Plasmodium falciparum [4] = experiment: Ratio of IC50 for chloroquine/pyrimethamine-resistant Plasmodium falciparum V1/S infected in red blood cells to IC50 for wild type Plasmodium falciparum 3D7A infected in red blood cells; format: functional
[5] = Ratio of IC50 for Plasmodium falciparum HB3 infected in red blood cells to IC50 for wild type Plasmodium falciparum 3D7A infected in red blood cells; format: functional
[6] = Ratio of IC50 for chloroquine/pyrimethamine-resistant Plasmodium falciparum Dd2 infected in red blood cells to IC50 for wild type Plasmodium falciparum 3D7A infected in red blood cells; format: functional
Plasmodium falciparum [7] = experiment: Ratio of IC50 for pyrimethamine-resistant Plasmodium falciparum TC08 infected in red blood cells to IC50 for wild type Plasmodium falciparum 3D7A infected in red blood cells; format: functional
Plasmodium falciparum [8] = experiment: Ratio of IC50 for chloroquine-resistant Plasmodium falciparum T9/94 infected in red blood cells to IC50 for wild type Plasmodium falciparum 3D7A infected in red blood cells; format: functional
Plasmodium falciparum [9] = experiment: Ratio of IC50 for chloroquine/pyrimethamine/atovaquone-resistant Plasmodium falciparum Tm90C2B infected in red blood cells to IC50 for wild type Plasmodium falciparum 3D7A infected in red blood cells; format: functional
Plasmodium falciparum [10] = experiment: Ratio of IC50 for chloroquine/atovaquone/cycloguanil-resistant Plasmodium falciparum FCR3 infected in red blood cells to IC50 for wild type Plasmodium falciparum 3D7A infected in red blood cells; format: functional
Plasmodium falciparum [11] = experiment: Antimalarial activity against Plasmodium falciparum 3D7 0087/N9 infected in po dosed mouse assessed as average daily exposure in whole blood required to reduce parasitemia administered 3 days post infection dosed once a day for four consecutive days measured 7 days post dose; format: functional, organism-based
Plasmodium falciparum [12] = experiment: Ratio of IC50 for chloroquine/pyrimethamine-resistant Plasmodium falciparum Tm90C2A infected in red blood cells to IC50 for wild type Plasmodium falciparum 3D7A infected in red blood cells; format: functional
[13] = (§2) Clearance in CD1 mouse at 1 mg/kg, iv measured up to 24 hrs post dose by LC-MS/MS analysis; format: ADME, organism-based; conditions: CD1, mouse, in vivo
Outline: (§3)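 Pharmacokinetics in mouse after a single intravenous dose of 1 mg/kg.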

[14] = Volume of distribution at steady state in CD1 mouse at 1 mg/kg, iv measured up to 24 hrs post dose by LC-MS/MS analysis; format: ADME, organism-based; conditions: in vivo, read-out: Vdss; outline: as §3
[15] = Oral bioavailability in CD1 mouse at 10 mg/kg measured up to 24 hrs post dose by LC-MS/MS analysis; format: ADME, organism-based; conditions: in vivo
Outline: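 Oral bioavailability in mouse after a single oral dose of 10 mg/kg.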

Plasmodium falciparum [16] = experiment: Antimalarial activity against Plasmodium falciparum 3D7 0087/N9 infected in po dosed SCID mouse assessed as reduction in parasitemia administered 3 days post infection dosed once a day for four consecutive days measured after 7 days; format: functional; conditions: 3D7 0087/N9, po
Outline: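 SCID mice engrafted with human parasite P. falciparum Pf 3D70087/N9; oral dosing started 3 days after infection, once daily for four consecutive days; parasitemia compared with untreated controls.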

[17] = Solubility of the compound in fasted state stimulated intestinal fluid at pH 6.5 by HPLC analysis; format: physicochemical; conditions: fasted state simulated intestinal fluid
Outline: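 Solubility measured in fasted state simulated intestinal fluid, pH 6.5.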

Mus musculus [18] = experiment: as §2; format: ADME, organism-based; conditions: mouse, in vivo, 24 h; outline: as §3
[19] = Half life in CD1 mouse at 1 mg/kg, iv measured up to 24 hrs post dose by LC-MS/MS analysis; format: ADME, organism-based; conditions: in vivo; outline: as §3
[20] = Chemical stability in SGF media at pH 1.6 after 14 hrs; format: physicochemical; conditions: simulated gi fluid, pH 1.6, 14 h
Outline: (§4)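 Stability in simulated gastric fluid at pH 1.6, held at 37 °C for up to 24 h; checked for degradation products.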

Plasma [21] = experiment: Drug metabolism in Swiss CD1 mouse assessed as 2-(3-(Pyridin-3-yl)-5-(trifluoromethyl)benzoyl)-N-(4-(pyrrolidin-1-ylmethyl)phenyl)hydrazinecarboxamide in plasma at 300 to 500 mg/kg, po by HPLC analysis; format: ADME, organism-based; conditions: in vivo; outline: as §1
[22] = Ratio of IC50 for chloroquine-resistant Plasmodium falciparum 2B12 infected in red blood cells to IC50 for wild type Plasmodium falciparum […] infected in red blood cells; format: functional
[23] = Chemical stability of compound in SGF media at pH 1.6 after 24 hrs; format: physicochemical; conditions: simulated gi fluid, pH 1.6, 24 h; outline: as §4
[24] = AUC in Swiss CD1 mouse plasma at 500 mg/kg, po; format: ADME, organism-based
Outline: (§5)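 Female Swiss CD-1 mice given oral doses of 300 and 500 mg/kg; in-life observations, body weight evolution, relative organ weight, hematology and clinical chemistry recorded; plasma exposure measured at the highest dose; two independent experiments.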

Mus musculus [25] = experiment: Toxicity in Swiss CD1 mouse assessed as effect on in life observation at 300 to 500 mg/kg, po measured up to 24 hrs post dose by Irwin test; format: organism-based; conditions: in vivo; outline: as §5
Mus musculus [26] = experiment: Toxicity in Swiss CD1 mouse assessed as effect on body weight evolution at 300 to 500 mg/kg, po measured up to 24 hrs post dose by Irwin test; format: organism-based; conditions: in vivo; outline: as §5
Mus musculus [27] = experiment: Toxicity in Swiss CD1 mouse assessed as effect on organ weight at 300 to 500 mg/kg, po measured up to 24 hrs post dose by Irwin test; format: organism-based; conditions: in vivo; outline: as §5
[28] = Ratio of TC50 for human HepG2 to IC50 for antiplasmodial activity against Plasmodium falciparum 3D7A infected in red blood cells
Outline: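 Denominator is the asexual P. falciparum 3D7A IC50 from a [3H]hypoxanthine incorporation assay, using two or three independent biological replicates. Numerator is the 50% toxicity value in HepG2 cells, expressed as Tox50/Pf 3D7 IC50.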

Mus musculus [29] = experiment: Toxicity in Swiss CD1 mouse assessed as passivity at 500 mg/kg, po measured up to 24 hrs post dose by Irwin test; format: organism-based; conditions: in vivo
Plasma [30] = experiment: Drug metabolism in Swiss CD1 mouse assessed as 2-([3,4'-Bipyridine]-2'-carbonyl)-N-(4-(pyrrolidin-1-ylmethyl)-phenyl)hydrazinecarboxamide in plasma at 300 to 500 mg/kg, po by HPLC analysis; format: ADME, organism-based; conditions: in vivo; outline: as §1

SMILES: CN1CCc2ccc(Nc3nnc(-c4cccc(-c5cccnc5)c4)o3)cc2C1
pIC50 (Plasmodium falciparum [1]): 7.00
intrinsic clearance (Liver): 1.8 mL/min/g

SMILES: CN1CCCc2ccc(Nc3nnc(-c4cccc(-c5cccnc5)c4)o3)cc2C1
pIC50 (Plasmodium falciparum [1]): 6.18
intrinsic clearance (Liver): 9.3 mL/min/g

SMILES: O=C(O)c1cc(-c2cccnc2)ccn1
Drug metabolism (Plasma [2]): Metabolite_Detected

SMILES: CN1CCc2ncc(Nc3nnc(-c4cccc(-c5cccnc5)c4)o3)cc2C1
pIC50 (Plasmodium falciparum [1]): 7.70

SMILES: CN1CCc2ccc(Nc3nnc(-c4cc(-c5cccnc5)cc(C(F)(F)F)c4)o3)cc2C1
Ratio IC50 (Plasmodium falciparum [4]): 1
pIC50 (Plasmodium falciparum [1]): 7.70
Ratio IC50 [5]: 1
Ratio IC50 [6]: 1
Ratio IC50 (Plasmodium falciparum [7]): 1
Ratio IC50 (Plasmodium falciparum [8]): 1
Ratio IC50 (Plasmodium falciparum [9]): 1
Ratio IC50 (Plasmodium falciparum [10]): 1
AUCED90 (Plasmodium falciparum [11]): 2.2 µg.hr/ml/day
Ratio IC50 (Plasmodium falciparum [12]): 1
clearance [13]: 42 to 43 mL/min/kg
Vd [14]: 3.5 L/kg
bioavailability [15]: 90%
intrinsic clearance (Liver): 0.9 mL/min/g
ED90 (Plasmodium falciparum [16]): 9.3 mg/kg
solubility [17]: 1.2 µg/mL (≈ 2.66 µM)

SMILES: CN1CCc2ccc(Nc3nnc(-c4ccc(F)c(-c5cccnc5)c4)o3)cc2C1
pIC50 (Plasmodium falciparum [1]): 6.32
intrinsic clearance (Liver): 2.2 mL/min/g

SMILES: FC(F)(F)c1cc(-c2cccnc2)cc(-c2nnc(Nc3ccc(CN4CCCC4)cc3)o2)c1
pIC50 (Plasmodium falciparum [1]): 7.52
AUCED90 (Plasmodium falciparum [11]): < 6.1 µg.hr/ml/day
clearance (Mus musculus [18]): 19.5 mL/min/kg
bioavailability [15]: 89%
ED90 (Plasmodium falciparum [16]): < 20 mg/kg
chromatographic logD [3]: 3.3
half-life [19]: 1.4 h
Stability [20]: Unstable
Drug metabolism (Plasma [21]): Metabolite_Detected

SMILES: CN1CCc2ccc(Nc3nnc(-c4cc(OC(F)(F)F)cc(-c5cccnc5)c4)o3)cc2C1
pIC50 (Plasmodium falciparum [1]): 6.66
intrinsic clearance (Liver): < 0.5 mL/min/g

SMILES: c1cncc(-c2ccnc(-c3nnc(Nc4ccc(CN5CCCC5)cc4)o3)c2)c1
Ratio IC50 (Plasmodium falciparum [4]): 1
pIC50 (Plasmodium falciparum [1]): 7.70
Ratio IC50 [6]: 1
Ratio IC50 (Plasmodium falciparum [9]): 1
ED90 (Plasmodium falciparum [16]): 12.4 mg/kg
solubility [17]: > 1000 µg/mL
chromatographic logD [3]: 1.3
Ratio IC50 [22]: 1
Stability [23]: Stable
AUC [24]: 68900 ng·h/mL
Activity (Mus musculus [25]): Non-Toxic
Activity (Mus musculus [26]): Non-Toxic
Activity (Mus musculus [27]): Non-Toxic
Ratio [28]: >1000
Activity (Mus musculus [29]): Toxic
Drug metabolism (Plasma [30]): Metabolite_Detected

Further molecules by rising pIC50 (Plasmodium falciparum [1]), results first:

pIC50 (Plasmodium falciparum [1]): 5.77
intrinsic clearance (Liver): 1.8 mL/min/g
SMILES: c1ccc(Nc2nnc(-c3cccc(-c4cccnc4)c3)o2)cc1

pIC50 (Plasmodium falciparum [1]): 6.16
intrinsic clearance (Liver): 3.3 mL/min/g
SMILES: FC(F)(F)c1cccc(Nc2nnc(-c3cccc(-c4cccnc4)c3)o2)c1

pIC50 (Plasmodium falciparum [1]): 7.05
chromatographic logD [3]: 2.9
SMILES: CN(C)Cc1ccc(Nc2nnc(-c3cc(-c4cccnc4)cc(C(F)(F)F)c3)o2)cn1

pIC50 (Plasmodium falciparum [1]): 7.15
SMILES: CN1CCc2ccc(Nc3nnc(-c4ccnc(-c5cccnc5)c4)o3)cc2C1

pIC50 (Plasmodium falciparum [1]): 7.52
intrinsic clearance (Liver): 1.45 mL/min/g
SMILES: CN1CCc2ccc(Nc3nnc(-c4cncc(-c5cccnc5)c4)o3)cc2C1
